Experimental data: ChEMBL document CHEMBL3272249, “Esters of N-tert-butylarterenol. Long-acting new bronchodilators with reduced cardiac effects” (J Med Chem, 1976)

Key:
Canis familiaris [1] = experiment: Cardiotoxicity in spontaneously respiring dog assessed as time of increase in heart rate at 10 to 20 mg/kg, iv relative to control; assay type: toxicity, organism-based, Canis lupus familiaris; parameters: dose 10-20 mg/kg, route intravenous; conditions: in vivo
Procedure, shortened: (§1)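 Anesthetized, spontaneously respiring dogs. Heart rate monitored by lead II EKG; blood pressure from right femoral artery by pressure transducer. Rise in heart rate (beats/min) scored ±=5-15, +=20-40, ++=40-60, +++=>60, n>4/dose; duration of the rise in h. Drug stocks freshly made in distilled water, diluted in physiological saline, kept on ice.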

Canis familiaris [2] = experiment: Bronchodilator activity in dog assessed as degree of inhibition of carbachol or histamine-induced bronchoconstriction at 10 to 20 mg/kg, iv relative to control; assay type: functional, Canis lupus familiaris; conditions: dose mg/kg 10-20
Procedure, shortened: (§2)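 Dog with airway cannulated through a nonbreathing valve. Bronchoconstriction induced by iv carbachol (2–4 µg/kg) or histamine diphosphate (20–50 µg/kg); airway pressure recorded by pressure transducer. Each compound tested against both agonists in different animals, and results were combined and averaged. Bronchodilation = % inhibition of control constriction; degree scored as +, ++, +++ (20-45, 45-70, >70%) from higher dose, ≥3 dogs/dose; duration in h.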

Canis familiaris [3] = experiment: Cardiotoxicity in spontaneously respiring dog assessed as degree of increase in heart rate at 10 to 20 mg/kg, iv relative to control; assay type: toxicity, organism-based, Canis lupus familiaris; parameters: dose 10-20 mg/kg, route intravenous; conditions: in vivo; procedure, shortened: as §1
Canis familiaris [4] = experiment: Bronchodilator activity in dog assessed as time of inhibition of carbachol or histamine-induced bronchoconstriction at 10 to 20 mg/kg, iv relative to control; assay type: functional, Canis lupus familiaris; conditions: dose mg/kg 10-20; procedure, shortened: as §2
Canis familiaris [5] = experiment: Bronchodilator activity in dog assessed as degree of inhibition of carbachol or histamine-induced bronchoconstriction at 5 to 20 mg/kg, iv relative to control; assay type: functional, Canis lupus familiaris; conditions: dose mg/kg 5-20; procedure, shortened: as §2
Canis familiaris [6] = experiment: Bronchodilator activity in dog assessed as time of inhibition of carbachol or histamine-induced bronchoconstriction at 5 to 20 mg/kg, iv relative to control; assay type: functional, Canis lupus familiaris; conditions: dose mg/kg 5-20; procedure, shortened: as §2
Canis familiaris [7] = experiment: Cardiotoxicity in spontaneously respiring dog assessed as time of increase in heart rate at 5 to 20 mg/kg, iv relative to control; assay type: toxicity, organism-based, Canis lupus familiaris; parameters: dose 5-20 mg/kg, route intravenous; conditions: in vivo; procedure, shortened: as §1
Canis familiaris [8] = experiment: Cardiotoxicity in spontaneously respiring dog assessed as degree of increase in heart rate at 5 to 20 mg/kg, iv relative to control; assay type: toxicity, organism-based, Canis lupus familiaris; parameters: dose 5-20 mg/kg, route intravenous; conditions: in vivo; procedure, shortened: as §1
Canis familiaris [9] = experiment: Bronchodilator activity in dog assessed as time of inhibition of carbachol or histamine-induced bronchoconstriction at 5 mg/kg, iv relative to control; assay type: functional, Canis lupus familiaris
Procedure, shortened: (§3)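 Anesthetized dogs with an airway cannula and a nonbreathing valve. Bronchoconstriction was induced by iv carbachol (2–4 μg/kg) or histamine diphosphate (20–50 μg/kg) and read as change in airway pressure by transducer. Each compound was tested against both agonists in different dogs, and the results were combined and averaged. Effect is % inhibition of control constriction, with at least three dogs per dose. Drugs were dissolved fresh in distilled water, diluted in saline and kept on ice.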

Canis familiaris [10] = experiment: Bronchodilator activity in dog assessed as degree of inhibition of carbachol or histamine-induced bronchoconstriction at 5 mg/kg, iv relative to control; assay type: functional; conditions: Canis lupus familiaris
Procedure, shortened: (§4)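 Anesthetized dogs, trachea cannulated with a nonbreathing valve. Bronchoconstriction induced by iv carbachol (2–4 μg/kg) or histamine diphosphate (20–50 μg/kg) in separate animals, and airway pressure recorded by transducer. Drug stocks were made fresh in distilled water, diluted in saline and kept on ice. Read-out was percent inhibition of control constriction, averaged over at least three dogs per dose at the higher dose. Carbachol and histamine data were combined.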

Canis familiaris [11] = experiment: Bronchodilator activity in dog assessed as time of inhibition of carbachol or histamine-induced bronchoconstriction at 5 to 10 mg/kg, iv relative to control; assay type: functional, Canis lupus familiaris; conditions: dose mg/kg 5-10; procedure, shortened: as §3
Canis familiaris [12] = experiment: Bronchodilator activity in dog assessed as degree of inhibition of carbachol or histamine-induced bronchoconstriction at 440 to 880 mg/kg, it relative to control; assay type: functional, Canis lupus familiaris; conditions: dose mg/kg 440-880; route endotracheal; procedure, shortened: as §4
Canis familiaris [13] = experiment: Bronchodilator activity in dog assessed as time of inhibition of carbachol or histamine-induced bronchoconstriction at 440 to 880 mg/kg, it relative to control; assay type: functional, Canis lupus familiaris; conditions: dose mg/kg 440-880; route endotracheal; procedure, shortened: as §3
Canis familiaris [14] = experiment: Bronchodilator activity in dog assessed as degree of inhibition of carbachol or histamine-induced bronchoconstriction at 5 to 10 mg/kg, iv relative to control; assay type: functional, Canis lupus familiaris; conditions: dose mg/kg 5-10; procedure, shortened: as §4
Canis familiaris [15] = experiment: Cardiotoxicity in spontaneously respiring dog assessed as degree of increase in heart rate at 5 to 10 mg/kg, iv relative to control; assay type: toxicity, organism-based, Canis lupus familiaris; parameters: dose 5-10 mg/kg, route intravenous; conditions: in vivo
Procedure, shortened: (§5)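 Anesthetized, spontaneously respiring dogs. Heart rate was taken from a lead II EKG, and blood pressure from the right femoral artery by transducer. The increase in heart rate (beats/min) was scored on a graded scale with more than 4 dogs per dose, and its duration was recorded. Drugs were dissolved fresh in distilled water, diluted in physiological saline and kept on ice.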

Canis familiaris [16] = experiment: Cardiotoxicity in spontaneously respiring dog assessed as time of increase in heart rate at 5 to 10 mg/kg, iv relative to control; assay type: toxicity, organism-based, Canis lupus familiaris; parameters: dose 5-10 mg/kg, route intravenous; conditions: in vivo; procedure, shortened: as §5
Canis familiaris [17] = experiment: Bronchodilator activity in dog assessed as degree of inhibition of carbachol or histamine-induced bronchoconstriction at 50 to 100 mg/kg, iv relative to control; assay type: functional, Canis lupus familiaris; conditions: dose mg/kg 50-100; procedure, shortened: as §4
Canis familiaris [18] = experiment: Cardiotoxicity in spontaneously respiring dog assessed as time of increase in heart rate at 50 to 100 mg/kg, iv relative to control; assay type: toxicity, organism-based, Canis lupus familiaris; parameters: dose 50-100 mg/kg, route intravenous; conditions: in vivo
Procedure, shortened: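 Anesthetized, spontaneously respiring dogs. Heart rate monitored by lead II EKG, with blood pressure taken from the right femoral artery by pressure transducer and recorded on a polygraph. Drug stocks made fresh in distilled water, diluted in physiological saline and kept on ice. Dosing was iv, id or it as listed. The duration of the heart-rate increase was recorded in h, with more than 4 dogs per dose.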

Canis familiaris [19] = experiment: Cardiotoxicity in spontaneously respiring dog assessed as degree of increase in heart rate at 50 to 100 mg/kg, iv relative to control; assay type: toxicity, organism-based, Canis lupus familiaris; parameters: dose 50-100 mg/kg, route intravenous; conditions: in vivo; procedure, shortened: as §5
Canis familiaris [20] = experiment: Bronchodilator activity in dog assessed as time of inhibition of carbachol or histamine-induced bronchoconstriction at 50 to 100 mg/kg, iv relative to control; assay type: functional, Canis lupus familiaris; conditions: dose mg/kg 50-100; procedure, shortened: as §3
Canis familiaris [21] = experiment: Cardiotoxicity in spontaneously respiring dog assessed as time of increase in heart rate at 400 to 800 mg/kg, it relative to control; assay type: toxicity, organism-based, Canis lupus familiaris; parameters: dose 400-800 mg/kg, route endotracheal; conditions: in vivo, inhaled_or_intranasal; procedure, shortened: as §5
Canis familiaris [22] = experiment: Bronchodilator activity in dog assessed as degree of inhibition of carbachol or histamine-induced bronchoconstriction at 400 to 800 mg/kg, it relative to control; assay type: functional, Canis lupus familiaris; conditions: dose mg/kg 400-800; route endotracheal; procedure, shortened: as §4
Canis familiaris [23] = experiment: Cardiotoxicity in spontaneously respiring dog assessed as degree of increase in heart rate at 400 to 800 mg/kg, it relative to control; assay type: toxicity, organism-based, Canis lupus familiaris; parameters: dose 400-800 mg/kg, route endotracheal; conditions: in vivo, inhaled_or_intranasal; procedure, shortened: as §5
Canis familiaris [24] = experiment: Bronchodilator activity in dog assessed as time of inhibition of carbachol or histamine-induced bronchoconstriction at 400 to 800 mg/kg, it relative to control; assay type: functional, Canis lupus familiaris; conditions: dose mg/kg 400-800; route endotracheal
Procedure, shortened: (§6)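 Dog airway model: anesthetized, cannulated via a nonbreathing valve, with airway pressure changes recorded after iv carbachol (2–4 μg/kg) or histamine diphosphate (20–50 μg/kg) challenge, each agonist in different animals. Compounds were given iv, intraduodenally or intratracheally from fresh aqueous stocks diluted in saline. Duration (h) of inhibition of induced bronchoconstriction was followed, and the two agonist datasets were pooled.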

Canis familiaris [25] = experiment: Bronchodilator activity in dog assessed as degree of inhibition of carbachol or histamine-induced bronchoconstriction at 4 to 8 mg/kg, iv relative to control; assay type: functional, Canis lupus familiaris; conditions: dose mg/kg 4-8; procedure, shortened: as §4
Canis familiaris [26] = experiment: Bronchodilator activity in dog assessed as time of inhibition of carbachol or histamine-induced bronchoconstriction at 380 mg/kg, it relative to control; assay type: functional, Canis lupus familiaris; conditions: route endotracheal; procedure, shortened: as §6
Canis familiaris [27] = experiment: Bronchodilator activity in dog assessed as degree of inhibition of carbachol or histamine-induced bronchoconstriction at 380 mg/kg, it relative to control; assay type: functional; conditions: Canis lupus familiaris, route endotracheal; procedure, shortened: as §4
Canis familiaris [28] = experiment: Cardiotoxicity in spontaneously respiring dog assessed as degree of increase in heart rate at 4 to 8 mg/kg, iv relative to control; assay type: toxicity, organism-based, Canis lupus familiaris; parameters: dose 4-8 mg/kg, route intravenous; conditions: in vivo; procedure, shortened: as §5
Canis familiaris [29] = experiment: Cardiotoxicity in spontaneously respiring dog assessed as time of increase in heart rate at 4 to 8 mg/kg, iv relative to control; assay type: toxicity, organism-based, Canis lupus familiaris; parameters: dose 4-8 mg/kg, route intravenous; conditions: in vivo; procedure, shortened: as §5
Canis familiaris [30] = experiment: Bronchodilator activity in dog assessed as time of inhibition of carbachol or histamine-induced bronchoconstriction at 200 to 400 mg/kg, id relative to control; assay type: functional, Canis lupus familiaris; conditions: dose mg/kg 200-400; route intraduodenal; procedure, shortened: as §6
Canis familiaris [31] = experiment: Bronchodilator activity in dog assessed as degree of inhibition of carbachol or histamine-induced bronchoconstriction at 200 to 400 mg/kg, id relative to control; assay type: functional, Canis lupus familiaris; conditions: dose mg/kg 200-400; route intraduodenal; procedure, shortened: as §4
Canis familiaris [32] = experiment: Bronchodilator activity in dog assessed as time of inhibition of carbachol or histamine-induced bronchoconstriction at 4 to 8 mg/kg, iv relative to control; assay type: functional, Canis lupus familiaris; conditions: dose mg/kg 4-8; procedure, shortened: as §6

CC(C)(C)NC[C@H](O)c1ccc(OC(=O)C(C)(C)C)c(O)c1.CS(=O)(=O)O
Time (Canis familiaris [1]): < 0.5 h | inhibition (INH) (Canis familiaris [2]): 45% | Activity (Canis familiaris [3]): 40% | Time (Canis familiaris [4]): <2 h

CC(C)CC(=O)Oc1ccc([C@@H](O)CNC(C)(C)C)cc1O.CS(=O)(=O)O
inhibition (INH) (Canis familiaris [5]): 45% | Time (Canis familiaris [6]): <2 h | Time (Canis familiaris [7]): < 1 h | Activity (Canis familiaris [8]): 40%

CC(C)(C)CC(=O)Oc1ccc([C@@H](O)CNC(C)(C)C)cc1O.CS(=O)(=O)O
Time (Canis familiaris [9]): >3 h | inhibition in vivo at 5 mg/kg (Canis familiaris [10]): 45%

CS(=O)(=O)O.Cc1ccc(C(=O)Oc2ccc([C@@H](O)CNC(C)(C)C)cc2O)cc1
Time (Canis familiaris [11]): >3 h | inhibition (INH) (Canis familiaris [12]): 45% | Time (Canis familiaris [13]): <2 h | inhibition (INH) (Canis familiaris [14]): 45% | Activity (Canis familiaris [15]): 40 beats/min | Time (Canis familiaris [16]): < 0.5 h

CS(=O)(=O)O.Cc1cccc(C(=O)Oc2ccc([C@@H](O)CNC(C)(C)C)cc2O)c1
inhibition (INH) (Canis familiaris [17]): >70% | inhibition (INH) (Canis familiaris [12]): >70% | Time (Canis familiaris [18]): < 0.5 h | Activity (Canis familiaris [19]): 40 beats/min | Time (Canis familiaris [13]): <2 h | Time (Canis familiaris [20]): <2 h

COc1ccc(C(=O)Oc2ccc([C@@H](O)CNC(C)(C)C)cc2O)cc1.Cl
Time (Canis familiaris [21]): < 0.5 h | inhibition (INH) (Canis familiaris [22]): 45% | Activity (Canis familiaris [23]): 20% | Time (Canis familiaris [24]): <2 h

CCCC(=O)Oc1ccc([C@@H](O)CNC(C)(C)C)cc1OC(=O)CCC.Cl
inhibition (INH) (Canis familiaris [25]): >70% | Time (Canis familiaris [26]): <2 h | inhibition in vivo at 380 mg/kg (Canis familiaris [27]): > 70% | Activity (Canis familiaris [28]): 20 beats/min | Time (Canis familiaris [29]): < 1 h | Time (Canis familiaris [30]): >3 h | inhibition (INH) (Canis familiaris [31]): >70% | Time (Canis familiaris [32]): <2 h
